High-throughput results deposited in PubChem BioAssay by several laboratories.
Most compounds without a hit are left out; they make up all but 2% or so of the library.
M18AAP inhibitor: PfM18AAP inhibitors, malaria aminopeptidase, primary screen, biochemical, QFRET, recombinant enzyme; M18 aspartyl aminopeptidase (Plasmodium falciparum 3D7); H-Glu-NHMec fluorogenic cleavage; inhibition, % at 7.35 µM; 290,000 tested, 1.2% active;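 active = inhibition above the campaign mean inhibition over all tested compounds plus 3 SD, cut at about 28% in these data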
Tb hexokinase: Trypanosoma brucei hexokinase 1 inhibitors, primary screen, biochemical, G6PDH-coupled NADH absorbance, MLSCN library; hexokinase 1 [Trypanosoma brucei]; recombinant TbHK1, G6PDH-coupled NADH A340; inhibition, % at 10 µM; 220,000 tested, 0.11% active; AID 1430, 2008;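 active = inhibition of 50% or more in the single-dose primary screen; inactive = inhibition below 50%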
L929 necroptosis: inhibitors of zVAD-triggered necroptosis, primary screen, L929 cells. 220,000 tested, 0.38% active. L929 zVAD necroptosis rescue, ATP luminescence, 24 h; with zVAD 60 µM. AID 1377, 2008. viability rescue, % at 10 µM;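 active = activation, scaled between plate controls, above about 75%, limit read from the data; inactive = activation under that limit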
RBBP9 inhibitor: human RBBP9 inhibitors, primary screen, biochemical, fluorescence polarization, FP-Rh probe, HTS; Serine hydrolase RBBP9 (Homo sapiens), O75884; recombinant RBBP9; 220,000 tested, 0.2% active; inhibition, % at 7.94 µM;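 active = inhibition above the campaign mean of all tested compounds plus 3 SD, cut at about 14% in these data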
Target sequence (O75884 whole entry, looked up): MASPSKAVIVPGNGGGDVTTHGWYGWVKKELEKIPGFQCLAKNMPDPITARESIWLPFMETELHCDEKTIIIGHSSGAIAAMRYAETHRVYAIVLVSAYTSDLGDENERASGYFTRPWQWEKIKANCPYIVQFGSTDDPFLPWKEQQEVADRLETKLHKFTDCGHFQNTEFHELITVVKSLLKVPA
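Measured by – fluorescence polarization · Test system – RBBP9 protein · Input – 2.5 µM RBBP9 dispensing solution, before mixing · Measure – percent inhibition from mP, scaled between DMSO and no-protein wells · Benchmarks – DMSO-treated enzyme wells and wells lacking RBBP9 · Times – preincubation 30 min plus labeling 45 min at 25 °C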
Lipid droplet: inhibitors of hepatocyte lipid droplet formation, primary screen, imaging, high-throughput imaging, BODIPY stain; AML12 mouse hepatocytes, oleate lipid droplets; inhibition, % at 6.5 µM; 240,000 tested, 0.4% active;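 active = lipid droplet intensity inhibited by at least 50%, with more than 500 cells counted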
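Assay system: AML12 mouse liver cells | Compound: 6.5 µM single-point dosing | Schedule: Overnight exposure | Technique: Fluorescence imaging, 20x objective, two fields per well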
TNF death inh: inhibitors of TNF-alpha triggered necroptosis, primary screen, cell-based, Jurkat FADD-/-, single concentration; Jurkat FADD-/- TNF necroptosis rescue, ATP luminescence, 24 h; 0 = TNF only, 100 = no-TNF cells; activation (protection from cell death), % at 10 µM; 220,000 tested, 0.068% active;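 active = activation, meaning protection from cell death, of at least 50% relative to plate controls; inactive = activation below 50%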;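 note: necroptosis triggered by 40 ng/mL TNF-alpha added together with compound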
Numbers stand for hits; n = inactive; x = not tested or not shown.

SMILES	M18AAP inhibitor	Tb hexokinase	L929 necroptosis	RBBP9 inhibitor	Lipid droplet	TNF death inh
C/C(=N/NS(=O)(=O)c1cc(C)ccc1C)c1ccncc1	31	x	x	x	n	x
O=C(CCl)N(C1CCCC1)C1CCS(=O)(=O)C1 (stereo unspecified)	n	x	x	x	n	x
O=C(CCc1ccccc1)NNC(=S)NCc1ccc(Cl)cc1	n	x	x	x	n	x
O=S(=O)(NCc1ccccc1)c1ccc(Cl)cc1	n	n	n	n	n	n
COc1ccc2cc(C(=O)/C=C/c3cc(OC)c(O)c(OC)c3)ccc2c1	29	x	x	x	n	x
CCn1c(SCC(=O)N/N=C(/C)c2ccncc2)nc2ccccc21	n	n	n	n	n	n
Cc1ccc(C(NC(=O)C2CCCCC2)c2c(O)ccc3ccccc23)cc1 (stereo unspecified)	n	n	n	n	57.3	n
CC(C)(C)C(=O)Nc1sc2c(c1C#N)CCN(Cc1ccccc1)C2	29	x	x	x	n	x
Cn1c(=O)c2[nH]c(-c3ccccc3Cl)c(O)c2n(C)c1=O	44	n	n	n	n	n
N#CC1=C(N)SC(N)=C(C#N)C1c1cccc(Oc2ccccc2)c1	n	n	n	n	n	n
COc1ccccc1C(=O)Nc1cccc2cccnc12	n	x	x	x	n	x
CC1(C)CCCN(C(=O)c2ccc3c(c2NCCO)C(=O)c2ccccc2C3=O)C1	n	n	x	n	98	n
Cc1cc(N2CCCC2)ccc1NC(=O)CN1C(=O)NC(C)(c2ccccc2)C1=O (stereo unspecified)	30	x	x	x	n	x
CC(C)CNC(=O)c1ccccc1NC(=O)CN(c1ccccc1)S(=O)(=O)N(C)C	n	n	n	n	n	n
COc1ccc(C(=O)NCCN2CCCC2)cc1[N+](=O)[O-]	n	x	x	x	n	x
CN1c2ccccc2Sc2cc(N)ccc21	37	x	x	x	n	x
Cc1cc(NC(=O)CCC(=O)N(CC(=O)NCC2CCCO2)c2ccc(C(C)C)cc2)no1 (stereo unspecified)	n	x	x	x	n	x
NNC(=O)CNC(=O)CNS(=O)(=O)c1ccccc1	n	n	n	n	n	n
Cc1ccc(Nc2ncnc3ccccc23)cc1	n	n	n	n	n	n
Fc1ccc(NC(=S)NCCN2CCOCC2)c(F)c1F	n	n	n	n	n	n
NS(=O)(=O)c1ccc(NC(=S)N2CCN(c3cccc(Cl)c3)CC2)cc1	29	n	n	n	n	n
Cc1cccc(C)c1NC(=S)NC(C)CCc1ccccc1 (stereo unspecified)	n	n	n	n	n	n
CCOC(=O)CNC(=S)n1cnc(N)n1	57	n	n	n	n	n
COc1ccc(-n2nnc3c(=O)n(CC(=O)N4CCCC4)cnc32)cc1	n	n	n	n	x	n
Oc1ccc(/C=N/NC(=S)N2CCOCC2)cc1	33	n	n	n	n	n
SMILES	M18AAP inhibitor	Tb hexokinase	L929 necroptosis	RBBP9 inhibitor	Lipid droplet	TNF death inh
COc1ccc(C(=O)/C=C/c2cc(OC)c(O)c(OC)c2)c(F)c1	n	n	x	n	n	n
O=C(NNc1ccc([N+](=O)[O-])cc1)C1CC2CCCC(C1)C2=O (stereo unspecified)	n	n	n	n	x	n
CCOC(=O)c1c(C)[nH]c(N=Nc2ccc(C)cc2C)c1C	n	n	n	n	x	n
Cc1c(O)ccc2c(CN3CCN(Cc4ccccc4)CC3)cc(=O)oc12	n	x	x	x	n	x
CC(=O)N1CCN(c2ccc(NCc3ccccc3)cc2)CC1	n	n	n	n	x	n
CC(=O)OC(C(=O)Nc1nccs1)c1ccccc1 (stereo unspecified)	n	x	x	x	n	x
O=c1c(O[C@@H]2O[C@H](CO)[C@@H](O)[C@H](O)[C@H]2O)c(-c2ccc(O)c(O)c2)oc2cc(O)cc(O)c12	68	x	x	n	n	x
O=C(CS(=O)(=O)c1ccccc1)c1cc2cc(F)ccc2oc1=O	28.5	x	x	x	n	x
O=c1c2c(nc3nc(NCc4cccc5ccccc45)[nH]n13)CCC2	n	n	n	n	n	n
O=C(NCC(=O)N1CCCCCC1)c1ccc(Br)cc1	n	x	x	x	n	x
O=C(NCc1n[nH]c(=S)n1-c1cccc(Cl)c1)c1cccs1	n	n	n	n	n	n
Cc1scc(-c2n[nH]c(=S)n2Cc2ccccc2)c1C	32	n	n	n	n	n
CCC(=O)c1ccccc1OCCN1CCN(CC)CC1	31.4	n	n	n	n	n
Cc1c(C(=O)O)sc2[nH]c(=O)n(Cc3ccccc3)c(=O)c12	n	x	x	x	n	x
CCOC(=O)c1sc(NNC(=O)c2ccc(F)cc2)nc1C	28	n	n	n	n	n
COc1ccc(C(C)=O)cc1CSc1nc2ccccc2c(=O)n1-c1ccccc1	n	n	n	n	n	n
Cn1c(=O)c2c(ncn2CC(=O)OCC(=O)NCc2ccccc2Cl)n(C)c1=O	n	n	n	n	n	n
CC(=O)Nc1cccc(C(=O)OC(C(=O)c2ccc(C)c(C)c2)c2ccccc2)c1 (stereo unspecified)	n	n	83.2	n	x	n
COc1ccc(Br)cc1/C=C/C(=O)c1ccc(NC(C)=O)cc1	n	n	88	n	n	n
Cn1c(=O)c2[nH]c(-c3ccccc3)c(O)c2n(C)c1=O	58	n	n	n	n	n
Cc1cccc(Nc2nc(N)c([N+](=O)[O-])c(N3CCN(C)CC3)n2)c1	n	n	n	n	n	n
COc1ccc(CNC(=O)c2cc3cccc(O)c3oc2=N)cc1	29	x	x	x	n	x
Cc1sc(-n2c(C)cc(/C=C3\SC(=S)NC3=O)c2C)c(C#N)c1C	n	n	n	n	n	n
COc1ccc(-c2nnc(SCC(=O)Nc3cc(C)on3)o2)cc1	n	n	n	n	n	n
COc1cccc(/C=C/C(=C2/C(=O)N(c3ccccc3)N=C2C)c2ccc(C)cc2)c1OC	n	n	n	n	74	n
SMILES	M18AAP inhibitor	Tb hexokinase	L929 necroptosis	RBBP9 inhibitor	Lipid droplet	TNF death inh
CCOc1ccc(C(=S)N2CCCC2)c(OCC)c1	30	x	x	x	n	x
COc1ccccc1-[n+]1c(C)cc(/C=C2\Sc3ccccc3N2C)cc1C	48	n	n	n	n	n
Cc1ccc(N(CC(=O)NCCc2ccccc2)C(=O)CCC(=O)Nc2cc(C)ccn2)cc1	n	x	x	x	n	x
Nc1cc(=O)[nH]c(SCC(=O)Nc2ncc(C(F)(F)F)cc2Cl)n1	n	n	n	n	n	n
CCOc1cc(C(c2c(C)[nH][nH]c2=O)c2c(C)[nH][nH]c2=O)cc(Cl)c1O	32	x	x	x	n	x
C/C(=N\S(=O)(=O)c1ccc(C)cc1)Nc1cc(C(C)C)c(O)cc1C	29	n	n	n	n	n
